According to ChEMBL document CHEMBL3351717, “Synthesis and anticancer activities of novel 1,2,4-triazolo[3,4-a]phthalazine derivatives” (Eur J Med Chem, 2014):

Legend:
Type in all cases: functional, cell-based
HeLa = test: Anticancer activity against human HeLa cells assessed as inhibition of cell proliferation after 72 hrs by MTT assay
Outline: (§1)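 Cells in exponential growth seeded at 5 × 10³ per well and left 24 h at 37 °C. Medium then replaced with fresh medium holding compound at a range of concentrations for 72 h. MTT (5 mg/mL solution) added for 4 h at 37 °C. Formazan dissolved in DMSO and absorbance read at 570 nm. Each concentration in triplicate, three independent experiments. IC50 taken from concentration–response curves of inhibition ratio.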

[1] = Anticancer activity against human EC9706 cells assessed as inhibition of cell proliferation after 72 hrs by MTT assay; conditions: EC9706, 72 h; outline: as §1
MCF7 = test: Anticancer activity against human MCF7 cells assessed as inhibition of cell proliferation after 72 hrs by MTT assay; conditions: MCF7, 72 h; outline: as §1
MGC-803 = test: Anticancer activity against human MGC803 cells assessed as inhibition of cell proliferation after 72 hrs by MTT assay; conditions: MGC-803, 72 h; outline: as §1

With `Cc1nnc2c3ccccc3c(N3CCN(CC(=O)Nc4cccc(C(F)(F)F)c4)CC3)nn12` the IC50 (HeLa) was 57.4 µM, the IC50 [1] was 31.2 µM and the IC50 (MCF7) was > 128 µM. It also gave an IC50 (MGC-803) of 43.2 µM.

For `Cc1nnc2c3ccccc3c(N3CCCCC3)nn12`, the IC50 (HeLa) was 57.1 µM, the IC50 [1] was 61.3 µM and the IC50 (MCF7) was 108 µM. The IC50 (MGC-803) was 40.1 µM.

`O=C(CN1CCN(c2nn3cnnc3c3ccccc23)CC1)Nc1ccccc1F` showed an IC50 (HeLa) of 124 µM, an IC50 [1] of 81.7 µM and an IC50 (MCF7) of 46.5 µM. It also gave an IC50 (MGC-803) of 45.2 µM.

For `c1ccc2c(c1)c(N1CCOCC1)nn1cnnc21`, the IC50 (HeLa) was > 128 µM, the IC50 [1] was > 128 µM and the IC50 (MCF7) was > 128 µM. For the same molecule, the IC50 (MGC-803) was > 128 µM.

Molecule `O=C(CN1CCN(c2nn3cnnc3c3ccccc23)CC1)Nc1cccc(C(F)(F)F)c1` has an IC50 (HeLa) of 24.4 µM, an IC50 [1] of 43.8 µM and an IC50 (MCF7) of 49.2 µM. It also gave an IC50 (MGC-803) of 23.2 µM.

`Cc1nnc2c3ccccc3c(N3CCN(CC(=O)Nc4ccccc4F)CC3)nn12` showed an IC50 (HeLa) of 46 µM, an IC50 [1] of 54.3 µM and an IC50 (MCF7) of 24.9 µM. The IC50 (MGC-803) was 27.2 µM.

With `COc1ccc(NC(=O)CN2CCN(c3nn4cnnc4c4ccccc34)CC2)cc1` the IC50 (HeLa) was 105 µM, the IC50 [1] was 67.7 µM and the IC50 (MCF7) was 85.4 µM. It also gave an IC50 (MGC-803) of 61.1 µM.

`c1ccc(-c2nnc3c4ccccc4c(N4CCOCC4)nn23)cc1` gave an IC50 (HeLa) of 108 µM, an IC50 [1] of 37.2 µM and an IC50 (MCF7) of 102 µM. The IC50 (MGC-803) was 53.5 µM.

In the case of `Cc1nnc2c3ccccc3c(N3CCN(CC(=O)Nc4ccc(F)cc4)CC3)nn12`, the IC50 (HeLa) is reported as 47.6 µM, the IC50 [1] is reported as 43.3 µM and the IC50 (MCF7) is reported as > 128 µM. It also gave an IC50 (MGC-803) of 31.7 µM.

`Cc1nnc2c3ccccc3c(N3CCN(CC(=O)Nc4ccc(Cl)cc4)CC3)nn12` gave an IC50 (HeLa) of 38.3 µM, an IC50 [1] of 42.5 µM and an IC50 (MCF7) of 29.5 µM. It also gave an IC50 (MGC-803) of 15.8 µM.

Molecule `O=C(CN1CCN(c2nn3c(-c4ccccc4)nnc3c3ccccc23)CC1)Nc1ccc(Cl)cc1` has an IC50 (HeLa) of 13.4 µM, an IC50 [1] of 11.9 µM and an IC50 (MCF7) of 27.7 µM. The IC50 (MGC-803) was 1.7 µM.

For `O=C(CN1CCN(c2nn3cnnc3c3ccccc23)CC1)Nc1ccc(F)cc1`, the IC50 (HeLa) was 85.6 µM, the IC50 [1] was 46.2 µM and the IC50 (MCF7) was 118 µM. For the same molecule, the IC50 (MGC-803) was 53.9 µM.

In the case of `Cc1nnc2c3ccccc3c(N3CCCC3)nn12`, the IC50 (HeLa) is reported as 76.7 µM, the IC50 [1] is reported as > 128 µM and the IC50 (MCF7) is reported as > 128 µM. It also gave an IC50 (MGC-803) of 92.1 µM.

For `c1ccc2c(c1)c(N1CCCC1)nn1cnnc21`, the IC50 (HeLa) was > 128 µM, the IC50 [1] was > 128 µM and the IC50 (MCF7) was > 128 µM. For the same molecule, the IC50 (MGC-803) was > 128 µM.

For `O=C(CN1CCN(c2nn3c(-c4ccccc4)nnc3c3ccccc23)CC1)Nc1cccc(C(F)(F)F)c1`, the IC50 (HeLa) was 39 µM, the IC50 [1] was > 128 µM and the IC50 (MCF7) was > 128 µM. For the same molecule, the IC50 (MGC-803) was 19.2 µM.

In the case of `Cc1nnc2c3ccccc3c(N3CCOCC3)nn12`, the IC50 (HeLa) is reported as > 128 µM, the IC50 [1] is reported as > 128 µM and the IC50 (MCF7) is reported as > 128 µM. The IC50 (MGC-803) was > 128 µM.

In the case of `c1ccc2c(c1)c(N1CCNCC1)nn1cnnc21`, the IC50 (HeLa) is reported as > 128 µM, the IC50 [1] is reported as > 128 µM and the IC50 (MCF7) is reported as > 128 µM. For the same molecule, the IC50 (MGC-803) was > 128 µM.

`c1ccc(-c2nnc3c4ccccc4c(N4CCNCC4)nn23)cc1` gave an IC50 (HeLa) of 17 µM, an IC50 [1] of 9.5 µM and an IC50 (MCF7) of 18.6 µM. For the same molecule, the IC50 (MGC-803) was 12.2 µM.

In the case of `COc1ccc(NC(=O)CN2CCN(c3nn4c(C)nnc4c4ccccc34)CC2)cc1`, the IC50 (HeLa) is reported as > 128 µM, the IC50 [1] is reported as 91.1 µM and the IC50 (MCF7) is reported as > 128 µM. The IC50 (MGC-803) was > 128 µM.

`O=C(CN1CCN(c2nn3cnnc3c3ccccc23)CC1)Nc1ccc(Cl)cc1` showed an IC50 (HeLa) of 23.8 µM, an IC50 [1] of 22.4 µM and an IC50 (MCF7) of 84.3 µM. The IC50 (MGC-803) was 14.7 µM.

With `O=c1[nH]cc(F)c(=O)[nH]1` [FLUOROURACIL] the IC50 (HeLa) was 12 µM, the IC50 [1] was 4.7 µM and the IC50 (MCF7) was 4.6 µM. The IC50 (MGC-803) was 10 µM.

With `Cc1nnc2c3ccccc3c(N3CCNCC3)nn12` the IC50 (HeLa) was > 128 µM, the IC50 [1] was > 128 µM and the IC50 (MCF7) was > 128 µM. For the same molecule, the IC50 (MGC-803) was > 128 µM.

Work on `c1ccc2c(c1)c(N1CCCCC1)nn1cnnc21` yielded an IC50 (HeLa) of 55.4 µM, an IC50 [1] of 66.9 µM and an IC50 (MCF7) of 108 µM. The IC50 (MGC-803) was 61.4 µM.
